Assay [1] deals with T1, Neuropeptide Y receptor type 2 (Homo sapiens, UniProt P49146).
T1 sequence (P49146 whole entry): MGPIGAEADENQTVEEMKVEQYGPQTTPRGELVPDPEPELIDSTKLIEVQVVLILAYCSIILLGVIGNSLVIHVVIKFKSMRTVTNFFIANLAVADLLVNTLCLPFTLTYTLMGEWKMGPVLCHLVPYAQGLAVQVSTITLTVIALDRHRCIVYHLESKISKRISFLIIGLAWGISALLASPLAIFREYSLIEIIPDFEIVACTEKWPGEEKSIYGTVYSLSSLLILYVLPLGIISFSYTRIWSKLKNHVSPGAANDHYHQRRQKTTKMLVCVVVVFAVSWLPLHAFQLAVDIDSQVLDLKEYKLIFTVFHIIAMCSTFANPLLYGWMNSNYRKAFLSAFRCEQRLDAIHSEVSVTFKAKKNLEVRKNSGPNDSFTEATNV
As to the kind of experiment: Agonist activity at human NPY2 receptor in CHO cells by inhibition of forskolin-stimulated cAMP synthesis. It is filed as functional, cell-based. The essentials: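 Whole-cell cAMP: Y1 in HEK293 cells; Y2, Y4 and Y5 in CHO cells; 30,000 cells/well grown 48 h. Cells preincubated 20 min at 37 °C in HBSS with 10 mM HEPES pH 7.4, 0.2% BSA, 4 mM MgCl2 and 1 mM IBMX. Then 10 min at 37 °C with forskolin (2.5 µM CHO; 5.0 µM HEK293) plus graded peptide. Ethanol lysis, 125I-cAMP flashplate readout. Triplicate points, ≥3 repeats, nonlinear regression.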

The target in assay [2] is T2, Neuropeptide Y receptor type 4 (Homo sapiens, UniProt P50391). As to the kind of experiment: Displacement of [125I]hPP from human NPY4 receptor expressed in CHO cells. It is filed as cell-based. The essentials:
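Y4 binding used membranes from CHO cells stably expressing cloned human Y4, with 125I-PP as radioligand. Competing peptides were tested over a range of concentrations in 50 mM HEPES pH 7.3, 0.1% BSA, 2.5 mM CaCl2 and 1 mM MgCl2 for 90 min at room temperature. Separation was by filtration and γ-counting. Nonspecific binding was taken with 1 µM PP. Duplicate points, three experiments, nonlinear regression.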
On the technique in general: In a radioligand displacement assay an active substance lowers the binding of a labelled ligand.

Assay [3] addresses T3, Neuropeptide Y receptor type 1 (Homo sapiens, UniProt P25929).
T3 sequence (P25929 whole entry): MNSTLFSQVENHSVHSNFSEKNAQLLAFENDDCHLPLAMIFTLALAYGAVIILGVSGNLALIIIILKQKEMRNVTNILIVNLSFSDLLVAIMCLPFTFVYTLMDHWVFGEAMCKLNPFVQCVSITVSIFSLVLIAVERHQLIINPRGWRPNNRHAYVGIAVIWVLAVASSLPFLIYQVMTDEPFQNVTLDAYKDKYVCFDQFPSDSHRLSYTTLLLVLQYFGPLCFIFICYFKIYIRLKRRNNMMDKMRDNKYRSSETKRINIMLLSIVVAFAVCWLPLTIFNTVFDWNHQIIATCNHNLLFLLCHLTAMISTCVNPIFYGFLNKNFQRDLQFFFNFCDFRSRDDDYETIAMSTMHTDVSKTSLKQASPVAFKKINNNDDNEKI
The experiment in a line: Displacement of […] from human NPY1 receptor expressed in CHO cells. Type of assay: cell-based. In outline: (§1)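 Competition binding on membranes (5-10 µg protein) from CHO cells stably expressing human Y1, Y2 or rat-human hybrid Y5 receptors. Radioligand 0.2 nM 125I-PYY, incubated with a range of peptide concentrations in 50 mM HEPES pH 7.3, 0.1% BSA, 2.5 mM CaCl2 and 1 mM MgCl2 for 90 min at room temperature. Bound ligand separated on PEI-treated glass fibre filters, washed with PBS and γ-counted. 1 µM NPY defined nonspecific binding. Duplicate points, three experiments, nonlinear regression.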

In assay [4] the target is T1, Neuropeptide Y receptor type 2. The experiment in a line: Displacement of […] from human NPY2 receptor expressed in CHO cells. It is filed as cell-based. In outline:
as §1

Assay [5] is described as follows: Displacement of […] from rat-human hybrid NPY5 receptor expressed in CHO cells. Type of assay: cell-based. The essentials: as §1
The species named for assay [6] is Homo sapiens. As to the kind of experiment: Selectivity for human NPY4 over NPY1 receptor.
The species named for assay [7] is Homo sapiens. The experiment in a line: Selectivity for human NPY4 over NPY2 receptor.
Assay [8] can be described thus: Selectivity for human NPY4 over rat-human hybrid NPY5 receptor.
Assay [9] addresses T2, Neuropeptide Y receptor type 4. As to the kind of experiment: Agonist activity at human NPY4 receptor in CHO cells by inhibition of forskolin-stimulated cAMP synthesis.
For assay [10], the target named is T3, Neuropeptide Y receptor type 1. The experiment in a line: Agonist activity at human NPY1 receptor in CHO cells by inhibition of forskolin-stimulated cAMP synthesis. Type of assay: functional, cell-based.

pEC50, pKi: −log10 of the molar value. Non-standard residues stand in square brackets, D forms with d. Residues, ends and D or L forms follow the SMILES beside them. Nva = CCC[C@H](N)C(=O)O

T2 sequence (P50391 whole entry): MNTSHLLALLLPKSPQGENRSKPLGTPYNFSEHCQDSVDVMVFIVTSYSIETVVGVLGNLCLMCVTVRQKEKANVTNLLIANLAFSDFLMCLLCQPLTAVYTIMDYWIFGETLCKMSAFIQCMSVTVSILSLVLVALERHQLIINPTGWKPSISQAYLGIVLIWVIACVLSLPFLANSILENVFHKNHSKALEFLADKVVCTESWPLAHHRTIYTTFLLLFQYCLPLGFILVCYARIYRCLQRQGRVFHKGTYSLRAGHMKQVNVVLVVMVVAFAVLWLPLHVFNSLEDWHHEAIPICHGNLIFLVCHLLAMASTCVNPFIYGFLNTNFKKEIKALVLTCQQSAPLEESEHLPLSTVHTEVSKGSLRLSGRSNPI

As for `CCC[C@H](NC(=O)[C@H](CCCN=C(N)N)NC(=O)[C@H](Cc1c[nH]c2ccccc12)NC(=O)[C@H](Cc1ccc(O)cc1)NC(=O)[C@H](CCCN=C(N)N)NC(=O)[C@H](CCC)NC(=O)[C@H](CCCN=C(N)N)NC(=O)[C@H](Cc1c[nH]c2ccccc12)NC(=O)[C@H](Cc1ccc(O)cc1)NC(=O)[C@H](CCCN=C(N)N)NC(=O)[C@H](CCC)NC(=O)[C@H](CCCN=C(N)N)NC(=O)[C@@H](N)Cc1c[nH]c2ccccc12)C(=O)N[C@@H](CCCN=C(N)N)C(=O)N[C@@H](Cc1ccc(O)cc1)C(N)=O` (H-WR[Nva]RYWR[Nva]RYWR[Nva]RY-NH2), the negative logarithm of the EC50 (pEC50) is 5.93 in [1] and 6.64 in assay [9]. Also, the negative logarithm of the Ki (pKi) in [2] was 8.41; in [3], 7.52; in assay [4], 7.30; in assay [5], 6.80. For the same compound, the Selectivity ratio is 10 in the assay listed under Homo sapiens [6], 14 in the assay filed under Homo sapiens [7] and 40 in [8].
In the case of `CC(C)C[C@H](NC(=O)[C@H](CCCN=C(N)N)NC(=O)[C@H](Cc1ccc(O)cc1)NC(=O)[C@@H](N)CCCC[C@H](N)C(=O)N[C@@H](Cc1ccc(O)cc1)C(=O)N[C@@H](CCCN=C(N)N)C(=O)N[C@@H](CC(C)C)C(=O)N[C@@H](CCCN=C(N)N)C(=O)N[C@@H](Cc1ccc(O)cc1)C(N)=O)C(=O)N[C@@H](CCCN=C(N)N)C(=O)N[C@@H](Cc1ccc(O)cc1)C(N)=O`, the negative-log EC50 (pEC50) was 6.62 in assay [10] and 7.83 in assay [9]. Besides, the negative logarithm of the Ki (pKi) was 10.30 in [2], 8.12 in [3], 6.05 in assay [4] and less than 6.00 in assay [5].

Broadly, the pEC50 is −log10 of the EC50, conventionally taken in molar units. For orientation: pKi means the negative decadic logarithm of the Ki, by convention in mol/L. A high value points to a low Ki.

These data come from ChEMBL document CHEMBL1146122, “Neuropeptide Y (NPY) Y4 receptor selective agonists based on NPY(32-36): development of an anorectic Y4 receptor selective agonist with picomolar affinity” (J Med Chem, 2006).
